High-throughput results as filed in PubChem BioAssay.
Sampled rows, rich in hits. Any-hit rate of the full collection: about 3.7%.
KCNK3 block: human KCNK3 channel inhibition, primary screen; O14649; CHO-KCNK3 thallium flux, FluxOR fluorescence; stronger effect = lower value; B-score at 10 µM; 340,000 tested, 0.84% active;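 active = B-score under library mean minus 4 SD, starting fluorescence ratio at most library mean plus 5 SD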;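 note: more negative B-score means stronger inhibition of thallium flux through KCNK3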
KCNQ1 pot: potentiators or activators of human KCNQ1 potassium channel; P51787; CHO-K1 KCNQ1, thallium flux FluxOR fluorescence; stronger effect = higher value; B-score at 10 µM; 310,000 tested, 0.35% active;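 active = fluorescence ratio B-score, a plate-corrected score, at least three library SD, with initial intensity B-score within 5 SD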
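Schedule – 37 °C overnight plating, 90-min dark dye load, 20-min compound pretreatment · System – stable KCNQ1 CHO-K1 line · Probe or stimulus – thallium- and potassium-containing depolarizing buffer · Measured by – kinetic FluxOR fluorescence, 10 s baseline plus 110 s post-stimulus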
KCNQ1 inh: blocks the human KCNQ1 potassium channel | P51787 | CHO-K1 KCNQ1, FluxOR thallium flux fluorescence; stronger effect = higher value | B-score at 10 µM | 310,000 tested, 1.3% active | AID 2642;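 active = compounds whose thallium flux B-score, printed positive for inhibition, exceeds three library SD while starting fluorescence stays within three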;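 note: channel opened by potassium depolarization with thallium stimulus after 20 min compound exposure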
Kir21 block: inhibitors of mouse Kir2.1 inward-rectifier potassium channel | P35561 | HEK293-Kir2.1, FluxOR thallium flux fluorescence; stronger effect = lower value | B-score at 10 µM | 310,000 tested, 0.85% active | AID 1672;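 active = fluorescence ratio B-score at or below minus 3 SD of library scores, with starting-brightness B-score within 2 SD, cut at about -4.2 in these data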;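 note: channel flux triggered by added potassium and thallium sulfate stimulus; B-score of peak minus minimum fluorescence over baseline after thallium stimulus; more negative B-score means stronger Kir2.1 block with less thallium influx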
KCNK9 block: blocks the human KCNK9 two-pore domain potassium channel | Q9NPC2 | HEK293 KCNK9, FluxOR thallium flux fluorescence; stronger effect = lower value | B-score at 10 µM | 310,000 tested, 1.2% active | AID 488922;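 active = ratio B-score over 3 SD below the library mean, with starting fluorescence within 5 SD of its mean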;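 note: negative B-score means less thallium flux so channel inhibition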
Target sequence (Q9NPC2 whole entry, looked up, the tested form may be a part): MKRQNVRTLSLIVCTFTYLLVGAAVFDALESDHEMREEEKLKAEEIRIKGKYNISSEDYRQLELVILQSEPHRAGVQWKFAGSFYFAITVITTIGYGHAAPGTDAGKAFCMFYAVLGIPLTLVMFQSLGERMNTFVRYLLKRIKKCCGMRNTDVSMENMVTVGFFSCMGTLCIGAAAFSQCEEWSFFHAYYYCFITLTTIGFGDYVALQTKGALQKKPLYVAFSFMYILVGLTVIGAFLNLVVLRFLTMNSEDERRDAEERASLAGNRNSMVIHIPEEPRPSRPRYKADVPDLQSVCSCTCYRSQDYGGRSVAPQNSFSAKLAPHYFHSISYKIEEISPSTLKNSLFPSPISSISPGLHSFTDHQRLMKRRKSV
hERG rescue: hERG (human) protection from proarrhythmic block. Q12809. CHO-hERG, FluxOR thallium flux, dofetilide IC70 present. activation (rescue from dofetilide block), less the hit threshold, % at 10 µM. 310,000 tested, 0.51% active. AID 1511;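 active = activation above the mean of controls blocked by dofetilide plus 5 SD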;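 note: thallium influx through hERG after potassium depolarization seen as dye fluorescence rise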
Active calls of the source: *.

Results for NC(=O)c1ccc(SCC(=O)OCC(=O)N2CCCC2=O)c([N+](=O)[O-])c1 ?
KCNK3 block: inactive; KCNQ1 pot: inactive; KCNQ1 inh: inactive; Kir21 block: 0.47; KCNK9 block: inactive; hERG rescue: -12

Results for CSc1ncc(C(=O)Nc2ccccc2Cl)c(C)n1 ?
KCNK3 block: inactive; KCNQ1 pot: 13*; KCNQ1 inh: inactive; Kir21 block: 0.58; KCNK9 block: inactive; hERG rescue: -4

Results for O=C(Nc1ccccc1)/C(=C/c1ccccc1)c1ccccc1 ?
KCNK3 block: inactive; KCNQ1 pot: inactive; KCNQ1 inh: inactive; Kir21 block: 0.63; KCNK9 block: -7*; hERG rescue: -11

What do the screens show for `O=C(Nc1ccc(S(=O)(=O)N2CCCCC2)cc1)c1ccc(CN2CCc3ccccc3C2)cc1`?
KCNK3 block: inactive; KCNQ1 pot: inactive; KCNQ1 inh: 6*; Kir21 block: 0.67; KCNK9 block: inactive; hERG rescue: -11

How did CCCC(=O)Nc1cccn(Cc2ccccc2Br)c1=O do in these assays?
KCNK3 block: inactive; KCNQ1 pot: inactive; KCNQ1 inh: inactive; Kir21 block: -1; KCNK9 block: inactive; hERG rescue: -11

Results for CC(C)c1ccccc1NC(=O)CNC(C)c1ccc(F)cc1 (centres undefined) ?
KCNK3 block: inactive; KCNQ1 pot: inactive; KCNQ1 inh: inactive; Kir21 block: -5.5*; KCNK9 block: inactive; hERG rescue: -12

Results for CCOC(=O)CC1C(=O)NCCN1C(=O)c1ccc(Cl)c(Cl)c1 (centres undefined) ?
KCNK3 block: inactive; KCNQ1 pot: inactive; KCNQ1 inh: inactive; Kir21 block: -1.1; KCNK9 block: inactive; hERG rescue: 0

How did Cc1cccc(C(=O)Nc2ccc(C(=O)Nc3ccc(O)cc3)cc2)c1 do in these assays?
KCNK3 block: inactive; KCNQ1 pot: inactive; KCNQ1 inh: inactive; Kir21 block: 0; KCNK9 block: inactive; hERG rescue: -10

How did CCOc1ccc(C(=O)NCCc2ccccc2)cc1 do in these assays?
KCNK3 block: inactive; KCNQ1 pot: inactive; KCNQ1 inh: inactive; Kir21 block: -0.32; KCNK9 block: inactive; hERG rescue: -7

How did CCCN(C(=O)COc1ccc(Cl)cc1Cl)c1c(N)n(Cc2ccccc2)c(=O)[nH]c1=O do in these assays?
KCNK3 block: inactive; KCNQ1 pot: inactive; KCNQ1 inh: inactive; Kir21 block: 0.64; KCNK9 block: inactive; hERG rescue: -10

Results for CC(C)N(Cc1ccccc1)S(=O)(=O)c1ccc(F)cc1 ?
KCNK3 block: inactive; KCNQ1 pot: inactive; KCNQ1 inh: inactive; Kir21 block: -2.3; KCNK9 block: inactive; hERG rescue: -10

What do the screens show for `CCOCCCNCc1ccc(OCc2ccccc2Cl)cc1`?
KCNK3 block: inactive; KCNQ1 pot: inactive; KCNQ1 inh: inactive; Kir21 block: -4.3*; KCNK9 block: inactive; hERG rescue: -6

Results for Clc1ccc(/C(Cc2nc3ccccc3[nH]2)=N\Nc2ccccc2)cc1 ?
KCNK3 block: inactive; KCNQ1 pot: inactive; KCNQ1 inh: 9*; Kir21 block: -0.1; KCNK9 block: -7.2*; hERG rescue: -15

What do the screens show for `Cn1c(C(=O)N2CCCC(C(=O)NCc3cccs3)C2)cc2sccc21` (centres undefined)?
KCNK3 block: inactive; KCNQ1 pot: inactive; KCNQ1 inh: inactive; Kir21 block: 2; KCNK9 block: inactive; hERG rescue: 6.0*

Results for COc1ccc(-c2csc(NC(=O)C3=NN(c4ccccc4)C(=O)CC3)n2)cc1 ?
KCNK3 block: inactive; KCNQ1 pot: 105*; KCNQ1 inh: inactive; Kir21 block: 0.8; KCNK9 block: inactive; hERG rescue: -11

Results for COCCCNC(=S)N1CCN(c2nc3ccccc3s2)CC1 ?
KCNK3 block: inactive; KCNQ1 pot: inactive; KCNQ1 inh: inactive; Kir21 block: -1.2; KCNK9 block: inactive; hERG rescue: -19

How did Cc1ccc(O)c(CNc2ccccn2)c1 do in these assays?
KCNK3 block: inactive; KCNQ1 pot: inactive; KCNQ1 inh: inactive; Kir21 block: 0.08; KCNK9 block: inactive; hERG rescue: -2

What do the screens show for `Cc1noc(NS(=O)(=O)c2ccc(NC(=O)C(Cl)(Cl)Cl)cc2)c1C`?
KCNK3 block: inactive; KCNQ1 pot: inactive; KCNQ1 inh: inactive; Kir21 block: 0.76; KCNK9 block: inactive; hERG rescue: -6

How did NNc1ccc2c(C(F)(F)F)cc(C(F)(F)F)nc2n1 do in these assays?
KCNK3 block: inactive; KCNQ1 pot: inactive; KCNQ1 inh: inactive; Kir21 block: -0.15; KCNK9 block: inactive; hERG rescue: -5

What do the screens show for `Cc1ccc(-c2ccc(/C=C(\C#N)C(N)=S)n2C)cc1`?
KCNK3 block: inactive; KCNQ1 pot: inactive; KCNQ1 inh: 6*; Kir21 block: -0.74; KCNK9 block: inactive; hERG rescue: -14

Results for CC1=NN(C(N)=S)C(=O)C1N=Nc1ccc(Cl)cc1Cl (centres undefined) ?
KCNK3 block: inactive; KCNQ1 pot: inactive; KCNQ1 inh: inactive; Kir21 block: 0.05; KCNK9 block: inactive; hERG rescue: -8

What do the screens show for `O=C(NC(=S)Nc1cccc(Cl)c1N1CCOCC1)c1cccs1`?
KCNK3 block: inactive; KCNQ1 pot: inactive; KCNQ1 inh: inactive; Kir21 block: -0.05; KCNK9 block: inactive; hERG rescue: 17*

How did O=c1[nH]cc(N=Cc2cc(Cl)cc(Cl)c2O)c(=O)[nH]1 do in these assays?
KCNK3 block: inactive; KCNQ1 pot: 18*; KCNQ1 inh: inactive; Kir21 block: -0.13; KCNK9 block: inactive; hERG rescue: 2

Results for COc1ccc(OC)c(-c2cc(C(=O)N3CCc4ccccc4C3)no2)c1 ?
KCNK3 block: inactive; KCNQ1 pot: inactive; KCNQ1 inh: 6*; Kir21 block: 1.6; KCNK9 block: inactive; hERG rescue: -10

How did C=CCn1c(SCC(=O)O)nc2sc(CC)cc2c1=O do in these assays?
KCNK3 block: inactive; KCNQ1 pot: inactive; KCNQ1 inh: inactive; Kir21 block: 0.41; KCNK9 block: inactive; hERG rescue: -5

What do the screens show for `CNC(=S)N/N=C/c1c2ccccc2c(Cl)c2ccccc12`?
KCNK3 block: inactive; KCNQ1 pot: inactive; KCNQ1 inh: inactive; Kir21 block: -0.08; KCNK9 block: inactive; hERG rescue: -9

How did CC(C)(CN1CCN(Cc2ccccc2)CC1)NS(=O)(=O)c1ccccc1 do in these assays?
KCNK3 block: inactive; KCNQ1 pot: inactive; KCNQ1 inh: inactive; Kir21 block: -2; KCNK9 block: inactive; hERG rescue: -9

What do the screens show for `CC(CC(=O)Nc1ccc(F)c([N+](=O)[O-])c1)c1ccccc1` (centres undefined)?
KCNK3 block: inactive; KCNQ1 pot: inactive; KCNQ1 inh: 6*; Kir21 block: -0.49; KCNK9 block: inactive; hERG rescue: -4

What do the screens show for `CC(C)N(C(C)C)S(=O)(=O)c1ccc(NC(=O)c2cnccn2)cc1`?
KCNK3 block: inactive; KCNQ1 pot: inactive; KCNQ1 inh: inactive; Kir21 block: -1.8; KCNK9 block: inactive; hERG rescue: -11

What do the screens show for `O=C(COc1ccc(Cl)cc1Cl)N(Cc1ccco1)C1CCS(=O)(=O)C1` (centres undefined)?
KCNK3 block: inactive; KCNQ1 pot: inactive; KCNQ1 inh: inactive; Kir21 block: -0.38; KCNK9 block: -7*; hERG rescue: -2
